Assay results as given in ChEMBL document CHEMBL5038577, “First-Time Disclosure of CVN424, a Potent and Selective GPR6 Inverse Agonist for the Treatment of Parkinson's Disease: Discovery, Pharmacological Validation, and Identification of a Clinical Candidate” (J Med Chem, 2021).
Activity calls are given as the source filed them. The calls are words filed in the database; no cut-off is given here.

Legend:
[1] = molecular target: T1, G-protein coupled receptor 6 (Homo sapiens, UniProt P46095); experiment: Inverse agonist activity at human GPR6 expressed in CHO-K1 cells assessed as modulation of cAMP level incubated for 20 hrs by TR-FRET assay relative to control; format: functional, cell-based; conditions: filed as inverse agonist
T1 sequence (P46095 whole entry): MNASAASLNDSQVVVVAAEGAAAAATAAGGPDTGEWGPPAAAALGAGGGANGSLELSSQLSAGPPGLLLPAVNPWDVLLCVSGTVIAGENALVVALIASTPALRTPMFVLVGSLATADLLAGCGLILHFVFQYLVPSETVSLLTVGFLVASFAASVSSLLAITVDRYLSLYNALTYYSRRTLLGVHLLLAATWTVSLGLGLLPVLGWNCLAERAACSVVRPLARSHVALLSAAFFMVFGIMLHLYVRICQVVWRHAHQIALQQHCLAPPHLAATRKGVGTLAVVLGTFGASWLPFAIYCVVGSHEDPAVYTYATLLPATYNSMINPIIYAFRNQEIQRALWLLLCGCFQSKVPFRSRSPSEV
How it was run: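 T-REx-CHO-K1 cells stably carrying tetracycline-inducible human GPR6 were induced with 2.0 μg/mL doxycycline for 20 h at 37 °C. Constitutive activity was measured with no agonist. Compound in Krebs Ringer's buffer with 0.5% fatty-acid-free BSA was added for 45 min at 37 °C. Eu-cAMP tracer (10 min) and ULight anti-cAMP antibody (1 h, RT) followed for TR-FRET. Four-parameter logistic fit; ≥2 experiments, triplicate.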

[2] = molecular target: T1, G-protein coupled receptor 6; experiment: Inverse agonist activity at human GPR6 expressed in CHO-K1 cells assessed as modulation of cAMP level incubated for 20 hrs by TR-FRET assay; format: functional, cell-based
How it was run: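 T-REx-CHO-K1 cells stably carrying tetracycline-inducible human GPR6 were induced with 2.0 μg/mL doxycycline for 20 h at 37 °C. No agonist was added, since receptor constitutive activity is used. Compound in Krebs Ringer's buffer with 0.5% fatty acid free BSA for 45 min at 37 °C. cAMP read by Eu-cAMP tracer/ULight anti-cAMP antibody TR-FRET. Four-parameter logistic fit; EC50 is the mean of ≥2 experiments, triplicate concentrations.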

Homo sapiens [3] = species on record: Homo sapiens; experiment: Selectivity for human GPR6 over human GRP3 assessed as fold change
Homo sapiens [4] = species on record: Homo sapiens; experiment: Selectivity for human GPR6 over human GRP12 assessed as fold change
Cytochrome P450 2D6 = Cytochrome P450 2D6 (Homo sapiens, UniProt P10635); experiment: Inhibition of CYP2D6 (unknown origin); format: ADME
Cytochrome P450 2D6, sequence (P10635 whole entry): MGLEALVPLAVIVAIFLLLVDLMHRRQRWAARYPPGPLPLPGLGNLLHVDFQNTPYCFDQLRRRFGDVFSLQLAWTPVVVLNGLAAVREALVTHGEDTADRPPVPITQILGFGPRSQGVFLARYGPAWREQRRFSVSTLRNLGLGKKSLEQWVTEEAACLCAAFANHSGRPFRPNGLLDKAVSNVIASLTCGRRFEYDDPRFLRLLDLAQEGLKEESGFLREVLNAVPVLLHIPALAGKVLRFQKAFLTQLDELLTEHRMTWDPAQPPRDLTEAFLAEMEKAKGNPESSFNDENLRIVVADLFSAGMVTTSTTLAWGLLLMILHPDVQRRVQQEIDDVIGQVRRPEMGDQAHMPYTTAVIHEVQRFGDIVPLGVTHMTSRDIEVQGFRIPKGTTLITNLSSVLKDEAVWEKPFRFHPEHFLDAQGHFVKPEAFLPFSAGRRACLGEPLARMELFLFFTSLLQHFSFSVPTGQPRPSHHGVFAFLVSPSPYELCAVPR

hERG (KCNH2) = hERG (KCNH2) (Homo sapiens, UniProt Q12809); experiment: Inhibition of human ERG at 10 uM relative to control; format: toxicity
hERG (KCNH2), sequence (Q12809 whole entry): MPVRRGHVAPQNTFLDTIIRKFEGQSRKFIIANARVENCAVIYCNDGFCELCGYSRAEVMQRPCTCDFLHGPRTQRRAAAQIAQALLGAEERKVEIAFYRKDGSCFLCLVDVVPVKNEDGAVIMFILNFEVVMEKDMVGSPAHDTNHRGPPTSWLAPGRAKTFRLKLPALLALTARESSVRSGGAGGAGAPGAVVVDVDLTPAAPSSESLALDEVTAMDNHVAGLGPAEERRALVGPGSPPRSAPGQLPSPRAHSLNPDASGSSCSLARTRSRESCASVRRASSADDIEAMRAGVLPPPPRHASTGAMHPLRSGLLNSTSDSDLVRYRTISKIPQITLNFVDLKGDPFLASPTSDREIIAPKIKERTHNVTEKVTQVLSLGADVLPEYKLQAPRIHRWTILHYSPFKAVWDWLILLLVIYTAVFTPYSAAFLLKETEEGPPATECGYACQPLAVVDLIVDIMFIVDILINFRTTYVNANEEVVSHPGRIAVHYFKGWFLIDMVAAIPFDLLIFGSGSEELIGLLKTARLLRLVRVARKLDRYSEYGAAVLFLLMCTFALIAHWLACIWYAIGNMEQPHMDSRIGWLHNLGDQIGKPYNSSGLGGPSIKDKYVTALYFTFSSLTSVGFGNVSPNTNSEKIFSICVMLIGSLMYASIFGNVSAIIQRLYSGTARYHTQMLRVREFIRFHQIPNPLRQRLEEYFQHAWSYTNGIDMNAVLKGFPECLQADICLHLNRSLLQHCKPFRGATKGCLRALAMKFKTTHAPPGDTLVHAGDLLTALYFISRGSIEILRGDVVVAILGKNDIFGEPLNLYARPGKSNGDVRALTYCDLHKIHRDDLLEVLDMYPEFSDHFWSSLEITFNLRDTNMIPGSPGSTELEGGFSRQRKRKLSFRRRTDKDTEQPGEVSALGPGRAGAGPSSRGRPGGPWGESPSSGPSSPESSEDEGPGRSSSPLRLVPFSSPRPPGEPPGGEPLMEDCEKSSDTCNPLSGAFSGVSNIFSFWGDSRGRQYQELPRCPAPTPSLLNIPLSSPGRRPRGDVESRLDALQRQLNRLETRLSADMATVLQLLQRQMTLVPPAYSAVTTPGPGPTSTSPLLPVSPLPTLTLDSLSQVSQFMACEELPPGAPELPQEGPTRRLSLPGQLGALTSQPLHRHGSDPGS

[5] = Permeability of compound across apical to basolateral side in pig LLC-PK1 cells expressing MDR1; format: ADME, cell-based, Sus scrofa; conditions: read-out: permeability
[6] = molecular target: T1, G-protein coupled receptor 6; experiment: Displacement of 3H-RL338 from human GPR6 expressed in T-REx-CHO-GPR6 cells assessed as inhibition constant by competition binding assay; format: cell-based
How it was run: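 Competition filtration binding on membranes from doxycycline-inducible T-REx-CHO cells expressing human GPR6 (15 μg/well). Tracer is 3H-RL-338, and test compound top concentration is 5 μM final. Buffer: 50 mM Tris pH 7.4, 50 mM NaCl, 6 mM MgCl2, 0.1% fatty acid free BSA, protease inhibitors. Incubated 2 h at room temperature, filtered, washed cold, scintillation counted. IC50 comes from a four-parameter fit; Ki by Cheng–Prusoff using the 3H-RL-338 Kd (2.4 or 5 nM, by batch).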

Rattus norvegicus [7] = experiment: Reversal of haloperidol-induced catalepsy in Sprague-Dawley rat assessed as reduction in catalepsy at 0.1 to 30 mg/kg, sc measured after 120 min; format: functional, organism-based; conditions: dose 0.1-30 mg/kg
How it was run: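 Male Sprague-Dawley rats (n = 9–10/group) received haloperidol 1 mg/kg i.p. together with vehicle (10% DMSO, 0.5% methylcellulose) or compound at 0.1–30 mg/kg s.c. Bar test at 120 min: front paws placed on a bar 6' high, time recorded up to 60 s. Three trials were averaged.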

P-gp (MDR1, ABCB1) = P-gp (MDR1, ABCB1) (Homo sapiens, UniProt P08183); experiment: Substrate activity at P-gp (unknown origin) transfected in pig LLC-PK1 cells expressing MDR1 gene assessed as efflux ratio; format: ADME, cell-based
P-gp (MDR1, ABCB1), sequence (P08183 whole entry): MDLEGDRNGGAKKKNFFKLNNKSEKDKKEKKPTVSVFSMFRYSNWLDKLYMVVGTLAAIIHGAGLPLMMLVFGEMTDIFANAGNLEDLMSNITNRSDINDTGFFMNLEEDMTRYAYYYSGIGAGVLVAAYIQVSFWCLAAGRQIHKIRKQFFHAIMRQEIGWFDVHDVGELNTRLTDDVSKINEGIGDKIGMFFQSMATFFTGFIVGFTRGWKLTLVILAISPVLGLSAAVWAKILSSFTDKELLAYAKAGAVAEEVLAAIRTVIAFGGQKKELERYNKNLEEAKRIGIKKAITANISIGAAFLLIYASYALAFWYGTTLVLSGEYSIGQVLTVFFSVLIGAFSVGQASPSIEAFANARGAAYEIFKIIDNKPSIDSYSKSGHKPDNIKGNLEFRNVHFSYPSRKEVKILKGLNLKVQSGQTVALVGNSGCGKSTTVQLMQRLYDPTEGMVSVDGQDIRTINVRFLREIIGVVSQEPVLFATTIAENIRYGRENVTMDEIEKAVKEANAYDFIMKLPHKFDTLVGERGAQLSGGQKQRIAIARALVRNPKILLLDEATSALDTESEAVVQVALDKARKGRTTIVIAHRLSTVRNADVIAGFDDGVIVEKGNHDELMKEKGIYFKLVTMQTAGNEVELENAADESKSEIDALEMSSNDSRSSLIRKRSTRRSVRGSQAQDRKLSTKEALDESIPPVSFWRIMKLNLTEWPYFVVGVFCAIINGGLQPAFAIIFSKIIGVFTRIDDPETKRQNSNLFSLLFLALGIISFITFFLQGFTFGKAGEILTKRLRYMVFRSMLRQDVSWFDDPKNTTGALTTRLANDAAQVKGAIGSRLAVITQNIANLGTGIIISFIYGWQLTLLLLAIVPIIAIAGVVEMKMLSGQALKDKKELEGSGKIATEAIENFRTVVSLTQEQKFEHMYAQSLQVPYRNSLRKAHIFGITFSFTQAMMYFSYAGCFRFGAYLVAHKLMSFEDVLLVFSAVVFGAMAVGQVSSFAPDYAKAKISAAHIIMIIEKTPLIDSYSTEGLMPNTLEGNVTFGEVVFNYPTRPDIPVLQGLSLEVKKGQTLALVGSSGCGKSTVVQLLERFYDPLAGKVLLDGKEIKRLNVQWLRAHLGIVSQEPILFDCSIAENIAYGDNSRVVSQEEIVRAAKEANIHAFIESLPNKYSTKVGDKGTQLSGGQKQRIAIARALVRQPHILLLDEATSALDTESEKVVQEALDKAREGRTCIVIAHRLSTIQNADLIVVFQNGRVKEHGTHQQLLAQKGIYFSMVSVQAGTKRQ

Mus musculus [8] = experiment: Reversal of haloperidol-induced catalepsy in GPR6 knock out mouse assessed as reduction in catalepsy at 30 mg/kg, sc measured after 120 min; format: functional, organism-based
How it was run: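 Male GPR6 knock-out mice (n = 6/group) received haloperidol 1 mg/kg i.p. with vehicle (10% DMSO, 0.5% methylcellulose) or compound 30 mg/kg s.c. at the same time. Bar test at 120 min: bar 2' high, up to 60 s, average of three trials.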

[9] = Intrinsic clearance in human hepatocytes; format: ADME, cell-based, Hepatocyte; conditions: read-out: CLH
[10] = Unbound intrinsic clearance in human hepatocytes; format: ADME, cell-based, Hepatocyte
[11] = Lipophilicity, log D of compound; format: physicochemical; conditions: octanol/water
[12] = Intrinsic clearance in human liver microsomes; format: ADME, Microsome; conditions: read-out: CLH
[13] = molecular target: Voltage-gated inwardly rectifying potassium channel KCNH2 (Homo sapiens, UniProt Q12809); experiment: Inhibition of human ERG; format: toxicity
Voltage-gated inwardly rectifying potassium channel KCNH2, sequence (Q12809 whole entry): as the sequence (Q12809 whole entry) above

Mus musculus [14] = experiment: Reversal of haloperidol-induced catalepsy in GPR6 knock out mouse assessed as reduction in catalepsy at 0.3 mg/kg, ip measured after 120 min; format: functional, organism-based
How it was run: (§1)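 Wild-type C57BL/6J and GPR6 knock-out male mice (n = 6/group): KW6002 at 0.3 mg/kg i.p. given with haloperidol 1 mg/kg i.p. Bar test at 120 min: bar 2' high, maximum 60 s, three trials averaged.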

Rattus norvegicus [15] = experiment: Reversal of haloperidol-induced catalepsy in Sprague-Dawley rat assessed as reduction in catalepsy at 0.6 mg/kg, ip measured after 120 min; format: functional, organism-based
How it was run: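 Positive-control arm in male Sprague-Dawley rats (n = 9–10/group): A2A antagonist KW6002 at 0.6 mg/kg i.p., given together with haloperidol 1 mg/kg i.p. Bar test at 120 min: bar 6' high, up to 60 s, mean of three trials.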

Mus musculus [16] = experiment: Reversal of haloperidol-induced catalepsy in C57BL/6 mouse assessed as reduction in catalepsy at 0.3 mg/kg, ip measured after 120 min; format: functional, organism-based; how it was run: as §1

| SMILES | Emax [1] | EC50 [2] | fold change (FC) (Homo sapiens [3]) | fold change (FC) (Homo sapiens [4]) | IC50 (Cytochrome P450 2D6) | inhibition at 10 µM (hERG (KCNH2)) | also measured |
| --- | --- | --- | --- | --- | --- | --- | --- |
| N#Cc1ccc2nc(N3CCN(Cc4cc(Cl)ccc4Cl)CC3)c(NC3CC3)nc2c1 | 107% | 174 nM | – | – | – | – | – |
| Clc1ccc(Cl)c(CN2CCN(c3nc4ccncc4nc3NC3CC3)CC2)c1 | 102% | 55 nM | – | – | – | – | – |
| COc1ccc2nc(N3CCN(Cc4cc(Cl)ccc4Cl)CC3)c(NC3CC3)nc2c1 | 90% | 4100 nM | – | – | – | – | – |
| Cc1cccc(CN2CCN(c3nc4ccccc4nc3NC3CC3)CC2)c1 | 110% | 14000 nM | – | – | – | – | – |
| Cc1cc2nc(N3CCC(Oc4ccc(F)cc4F)CC3)c(NC3CC3)nc2cn1 | – | 95 nM | 19 | 105 | 6310 nM | – | – |
| Cc1cc2nc(N3CCC(Oc4ccc(F)cc4F)CC3)c(NC(C)C)nc2cn1 | – | 61000 nM | 19 | 47 | 3980 nM | 71% | – |
| Cc1cc2nc(NC(C)C)c(N3CCN(Cc4ccc(F)cc4F)CC3)nc2cn1 | – | 51000 nM | 5 | 19 | 3980 nM | 13% | – |
| Cc1cccc(CN2CCN(c3nc4nonc4nc3NC3CC3)CC2)c1 | 73% | 43000 nM | – | – | – | – | – |
| CC(=O)N1CCc2nc(N3CCC(Oc4ccc(F)cc4F)CC3)c(N[C@@H]3CCOC3)nc2C1 | – | 38000 nM | – | – | – | – | Papp A→B [5]: 17 ×10⁻⁶ cm/s; CLint scaled [9]: 48 mL/min/kg; Ki [6]: 9.4 nM; fraction unbound [10]: 0.51; efflux ratio (P-gp (MDR1, ABCB1)): 0.7; logD [11]: 3.6; CLint scaled [12]: 62 mL/min/kg; IC50 [13]: 3500 nM |
| CC(C)Nc1nc2cc(C#N)ncc2nc1N1CCC(Oc2ccc(F)cc2F)CC1 | – | 55 nM | 6 | 13 | – | – | – |
| Fc1ccc2nc(N3CCN(Cc4cc(Cl)ccc4Cl)CC3)c(NC3CC3)nc2c1 | 90% | 1200 nM | – | – | – | – | – |
| CCn1c(=O)c2c(nc(/C=C/c3ccc(OC)c(OC)c3)n2C)n(CC)c1=O | – | – | – | – | – | – | Activity (Mus musculus [14]): Active; Activity (Rattus norvegicus [15]): Active; Activity (Mus musculus [16]): Active |
| CC(C)Nc1nc2c(nc1N1CCC(Oc3ccc(F)cc3F)CC1)CCN(C)C2 | – | 89 nM | 21 | 69 | > 10000 nM | 36% | – |
| CN(C)C(=O)c1ccc2nc(NC3CC3)c(N3CCN(Cc4cc(Cl)ccc4Cl)CC3)nc2c1 | 105% | 90 nM | – | – | – | – | – |
| Fc1ccc(F)c(CN2CCN(c3nc4cnccc4nc3NC3CC3)CC2)c1 | – | 151 nM | – | – | 126 nM | 40% | – |
| Clc1ccc(Cl)c(CN2CCN(c3nc4ccccc4nc3NC3CC3)CC2)c1 | 89% | 2100 nM | – | – | – | – | – |
| Cc1ccc2nc(N3CCN(Cc4cc(Cl)ccc4Cl)CC3)c(NC3CC3)nc2c1 | 90% | 16000 nM | – | – | – | – | – |

Continued by falling EC50 [2], values first:

| Emax [1] | EC50 [2] | fold change (FC) (Homo sapiens [3]) | fold change (FC) (Homo sapiens [4]) | IC50 (Cytochrome P450 2D6) | SMILES | inhibition at 10 µM (hERG (KCNH2)) | also measured |
| --- | --- | --- | --- | --- | --- | --- | --- |
| 110% | 53 nM | – | – | – | Clc1ccc(Cl)c(CN2CCN(c3nc4cnccc4nc3NC3CC3)CC2)c1 | – | – |
| – | 39 nM | 21 | 80 | 50.1 nM | Fc1ccc(CN2CCN(c3nc4cnccc4nc3NC3CC3)CC2)c(F)c1 | 40% | Papp A→B [5]: 16 ×10⁻⁶ cm/s; Ki [6]: 7 nM; Activity (Rattus norvegicus [7]): Dose-Dependent Effect; efflux ratio (P-gp (MDR1, ABCB1)): 0.5; Activity (Mus musculus [8]): inactive |
| – | 30 nM | 20 | 16 | > 10000 nM | CCC(=O)N1CCc2nc(N3CCN(Cc4ccc(F)cc4F)CC3)c(NC(C)C)nc2C1 | – | – |
| – | 29 nM | 638 | 15 | – | Fc1ccc(Cl)cc1CN1CCN(c2nc3cnccc3nc2NC2CC2)CC1 | – | – |
| – | 29 nM | 14 | 78 | 3980 nM | Cc1cc2nc(NC3CC3)c(N3CCN(Cc4ccc(F)cc4F)CC3)nc2cn1 | 23% | – |
| – | 29 nM | 19 | 105 | 6310 nM | Cc1cc2nc(NC3CC3)c(N3CCC(Oc4ccc(F)cc4F)CC3)nc2cn1 | 75% | – |
| – | 21 nM | 9 | 14 | – | CC(C)Nc1nc2ccncc2nc1N1CCN(Cc2ccc(F)cc2F)CC1 | – | – |
| – | 16 nM | 13 | 27 | 6310 nM | Cc1cc2nc(NC(C)C)c(N3CCC(Oc4ccc(F)cc4F)CC3)nc2cn1 | 75% | – |
